pIC50: −log10 of the molar value.
Legend:
HCT-116 = assay: Antiproliferative activity against human HCT116 cells after 72 hrs by MTT assay; type: functional, cell-based
Summary of the method: (§1)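 Cells from ATCC grown in DMEM or RPMI-1640 with 5% FCS, 2 mM L-glutamine, and penicillin/streptomycin at 37 °C, 5% CO2. 5 × 10³ log-phase cells per well were exposed to serial dilutions (from 10 mM DMSO stocks; 0.1% DMSO vehicle control), each dose in duplicate, for 72 h. MTT was added for 2 h and absorbance read at 540 nm. IC50 is the 50% viability inhibition versus vehicle. Mean ± SD of 4–5 independent experiments.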

K562 = assay: Antiproliferative activity against human K562 cells after 72 hrs by MTT assay; type: functional, cell-based; summary of the method: as §1
P388 [1] = assay: Antitumor activity against mouse P388 cells xenografted in B6D2F1 mouse assessed as increase in lifespan at 2 mg/kg, ip administered daily for 5 days relative to untreated control; type: functional; details: route intraperitoneal
Summary of the method: (§2)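 Each group of 10 B6D2F1 mice received 10^6 P388 lymphoma cells ip on day 0. Drug was dissolved in 0.1% DMSO, diluted with saline and given once daily for 5 days; controls were untreated. ILS (%) = (Dt−Dc)/Dc × 100, where Dt and Dc are mean survival times in days for treated and control groups.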

P388 [2] = assay: Antitumor activity against mouse P388 cells xenografted in B6D2F1 mouse assessed as increase in lifespan at 1 mg/kg, ip administered daily for 5 days relative to untreated control; type: functional; details: route intraperitoneal; summary of the method: as §2
[3] = Toxicity in mouse P388 cells xenografted B6D2F1 mouse assessed as mortality at 4 mg/kg, ip administered daily for 5 days; type: organism-based; parameters: dose 4 mg/kg, route intraperitoneal; details: in vivo, read-out: Activity
Summary of the method: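 B6D2F1 mice, 10 per group, were inoculated ip with 10^6 P388 cells on day 0. Drug in 0.1% DMSO, diluted in saline, was given daily for 5 days. Physical condition, body weight, behaviour, nutrition and hair cover were monitored daily. Mortality was scored as drug-related toxicity deaths.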

B16 [4] = assay: Antitumor activity against mouse B16 cells xenografted in B6D2F1 mouse assessed as tumor growth inhibition at 2 mg/kg, iv administered on days 1,4,7,10 and 13 measured 28 days post tumor challenge; type: functional; details: B16, 672 h, read-out: GI
Summary of the method: (§3)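 B6D2F1 mice, 10 per group, received 10⁶ B16 melanoma cells s.c. into the right flank on day 0. Compound diluted in saline was given iv on days 1, 4, 7, 10, 13 (5 injections) or days 1–22 every third day (8 injections). Controls were left untreated, and mice were sacrificed by day 28. ITG% = (Mc−Mt)/Mc × 100, using calculated tumor weight (a×b×c)/2.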

B16 [5] = assay: Antitumor activity against mouse B16 cells xenografted in B6D2F1 mouse assessed as tumor growth inhibition at 2 mg/kg, iv administered on days 1,4,7,10,13,16,19 and 22 measured 28 days post tumor challenge; type: functional; details: B16, 672 h, read-out: GI; summary of the method: as §3
Nucleic Acid [6] = assay: Binding affinity to Salmon sperm DNA assessed as increase in fluorescence at 1.34 uM by spectrophotometry; type: nucleic-acid assay; details: Salmonidae
Nucleic Acid [7] = assay: Binding affinity to Salmon sperm DNA at 1.34 uM by Scatchard plot analysis; type: nucleic-acid assay; details: Salmonidae
Nucleic Acid [8] = assay: Binding affinity to Salmon sperm DNA assessed as increase in fluorescence at 1.34 uM by spectrophotometry; details: Salmonidae

| Structure (SMILES) | pIC50 (HCT-116) | pIC50 (K562) | other results |
| --- | --- | --- | --- |
| CO[C@H]1[C@H](O)C[C@@H](O[C@@H]2C[C@H](Oc3cc(O)c4c(O)c5c(cc4c3)C[C@@H]([C@H](OC)C(N)=O)[C@H](O[C@H]3C[C@H](O[C@H]4C[C@H](O[C@H]6C[C@@](C)(O)[C@@H](OC(=O)C(C)C)[C@H](C)O6)[C@H](O)[C@@H](C)O4)[C@H](O)[C@@H](C)O3)C5=O)O[C@H](C)[C@H]2OC(C)=O)O[C@@H]1C | 7.00 |  |  |
| COC(=O)[C@H](C)NC(=O)[C@@H](OC)[C@@H]1Cc2cc3cc(O[C@H]4C[C@@H](O[C@@H]5C[C@@H](O)[C@H](OC)[C@@H](C)O5)[C@H](OC(C)=O)[C@@H](C)O4)cc(O)c3c(O)c2C(=O)[C@H]1O[C@H]1C[C@H](O[C@H]2C[C@H](O[C@H]3C[C@@](C)(O)[C@@H](OC(=O)C(C)C)[C@H](C)O3)[C@H](O)[C@@H](C)O2)[C@H](O)[C@@H](C)O1 | 7.70 | 7.20 |  |
| CO[C@H]1[C@H](O)C[C@@H](O[C@@H]2C[C@H](Oc3cc(O)c4c(O)c5c(cc4c3)C[C@@H]([C@H](OC)C(=O)N[C@@H]3[C@@H](O)[C@@H](O)[C@@H](CO)O[C@H]3O)[C@H](O[C@H]3C[C@H](O[C@H]4C[C@H](O[C@H]6C[C@@](C)(O)[C@@H](OC(=O)C(C)C)[C@H](C)O6)[C@H](O)[C@@H](C)O4)[C@H](O)[C@@H](C)O3)C5=O)O[C@H](C)[C@H]2OC(C)=O)O[C@@H]1C | < 4.90 | 5.62 |  |
| CO[C@H]1[C@H](O)C[C@@H](O[C@@H]2C[C@H](Oc3cc(O)c4c(O)c5c(cc4c3)C[C@@H]([C@H](OC)C(=O)[C@@H](O)[C@@H](C)O)[C@H](O[C@H]3C[C@H](O[C@H]4C[C@H](O[C@H]6C[C@@](C)(O)[C@@H](OC(=O)C(C)C)[C@H](C)O6)[C@H](O)[C@@H](C)O4)[C@H](O)[C@@H](C)O3)C5=O)O[C@H](C)[C@H]2OC(C)=O)O[C@@H]1C [OLIVOMYCIN A] | 7.70 | 7.30 | Activity (P388 [1]): 35%; Activity (P388 [2]): 24%; mortality at 120 h [3]: 87%; inhibition in vivo at 2 mg/kg (B16 [4]): 48%; inhibition in vivo at 2 mg/kg (B16 [5]): 45% |
| CO[C@H]1[C@H](O)C[C@@H](O[C@@H]2C[C@H](Oc3cc(O)c4c(O)c5c(cc4c3)C[C@@H]([C@H](OC)C(=O)O)[C@H](O[C@H]3C[C@H](O[C@H]4C[C@H](O[C@H]6C[C@@](C)(O)[C@@H](OC(=O)C(C)C)[C@H](C)O6)[C@H](O)[C@@H](C)O4)[C@H](O)[C@@H](C)O3)C5=O)O[C@H](C)[C@H]2OC(C)=O)O[C@@H]1C [OLIVOMYCIN SA] | 5.70 | 5.66 | Activity (Nucleic Acid [6]): Dose-dependent effect; K (Nucleic Acid [7]): 2.1 ×10⁴ /M; Activity (Nucleic Acid [8]): Dose-dependent effect |

Continued by rising pIC50 (HCT-116), values first:

| pIC50 (HCT-116) | pIC50 (K562) | Structure (SMILES) | other results |
| --- | --- | --- | --- |
| 6.56 | 6.83 | CO[C@H]1[C@H](O)C[C@@H](O[C@@H]2C[C@H](Oc3cc(O)c4c(O)c5c(cc4c3)C[C@@H]([C@H](OC)C(=O)NCc3ccc(F)cc3)[C@H](O[C@H]3C[C@H](O[C@H]4C[C@H](O[C@H]6C[C@@](C)(O)[C@@H](OC(=O)C(C)C)[C@H](C)O6)[C@H](O)[C@@H](C)O4)[C@H](O)[C@@H](C)O3)C5=O)O[C@H](C)[C@H]2OC(C)=O)O[C@@H]1C |  |
| 6.74 |  | CO[C@H]1[C@H](O)C[C@@H](O[C@@H]2C[C@H](Oc3cc(O)c4c(O)c5c(cc4c3)C[C@@H]([C@H](OC)C(=O)NC3C4CC6CC(C4)CC3C6)[C@H](O[C@H]3C[C@H](O[C@H]4C[C@H](O[C@H]6C[C@@](C)(O)[C@@H](OC(=O)C(C)C)[C@H](C)O6)[C@H](O)[C@@H](C)O4)[C@H](O)[C@@H](C)O3)C5=O)O[C@H](C)[C@H]2OC(C)=O)O[C@@H]1C (some centres undefined) |  |
| 6.81 |  | CO[C@H]1[C@H](O)C[C@@H](O[C@@H]2C[C@H](Oc3cc(O)c4c(O)c5c(cc4c3)C[C@@H]([C@H](OC)C(=O)NCCCO)[C@H](O[C@H]3C[C@H](O[C@H]4C[C@H](O[C@H]6C[C@@](C)(O)[C@@H](OC(=O)C(C)C)[C@H](C)O6)[C@H](O)[C@@H](C)O4)[C@H](O)[C@@H](C)O3)C5=O)O[C@H](C)[C@H]2OC(C)=O)O[C@@H]1C |  |
| 6.92 |  | CNC(=O)[C@@H](OC)[C@@H]1Cc2cc3cc(O[C@H]4C[C@@H](O[C@@H]5C[C@@H](O)[C@H](OC)[C@@H](C)O5)[C@H](OC(C)=O)[C@@H](C)O4)cc(O)c3c(O)c2C(=O)[C@H]1O[C@H]1C[C@H](O[C@H]2C[C@H](O[C@H]3C[C@@](C)(O)[C@@H](OC(=O)C(C)C)[C@H](C)O3)[C@H](O)[C@@H](C)O2)[C@H](O)[C@@H](C)O1 |  |
| 7.70 | 7.33 | CO[C@H]1[C@H](O)C[C@@H](O[C@@H]2C[C@H](Oc3cc(O)c4c(O)c5c(cc4c3)C[C@@H]([C@H](OC)C(=O)NCCN(C)C)[C@H](O[C@H]3C[C@H](O[C@H]4C[C@H](O[C@H]6C[C@@](C)(O)[C@@H](OC(=O)C(C)C)[C@H](C)O6)[C@H](O)[C@@H](C)O4)[C@H](O)[C@@H](C)O3)C5=O)O[C@H](C)[C@H]2OC(C)=O)O[C@@H]1C |  |

From ChEMBL document CHEMBL1926623, “Modification of olivomycin A at the side chain of the aglycon yields the derivative with perspective antitumor characteristics” (Bioorg Med Chem, 2011)
